SUMO Mot1 rescue: blocks SUMOylation pathway, rescuing yeast Mot1-301 growth | AID 2716 | growth rescue, % at 18.8 µM | S. cerevisiae Mot1-301 growth rescue, ATP luminescence, 38.5C; percent above DMSO median, 100 means doubled | hit rate 1% among 320,000;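 active means every valid replicate shows activation above 250% relative to neutral control wells; inactive means the rest, any valid replicate at or below 250%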;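 further: OY570 slx delta 5 strain wells were the positive control but not used for scaling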
Efflux pump mplx: blocks antifungal efflux pumps in multiplex yeast assay; S. cerevisiae Candida pump triplex, Nile Red efflux; inhibition, % at 10 µM; hit rate 0.44% among 330,000; AID 485275;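 active means plate passing quality check with inhibition over a set limit, or well fluorescence over plate mean plus 4 SD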;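 further: Nile Red retained in pooled yeast measured as flow cytometry median fluorescence; 0% = buffer negative control and 100% = Enniatin B positive control; higher means more Nile Red kept so more efflux inhibition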
Statin myotox sup: suppression of simvastatin myotoxicity; C2C12 myotubes + simvastatin, ATP luminescence, 48 h; scaled: DMSO 0, geranylgeraniol control 100; rescue of ATP level, % at 7.49 µM; hit rate 0.78% among 330,000; AID 602340;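 active means mean ATP rescue above about 67%, or every replicate alone reaching that limit, limit read from the data, passing the limit was not always enough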;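 further: myotubes were challenged with 10 µM simvastatin during compound exposure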
Cneo AK release: causes C. neoformans cell lysis. AID 651654. lysis activity, % at 15 µM. adenylate kinase release luminescence, 4 h; normalised: neutral wells 0, clomiphene wells 100. hit rate 0.2% among 360,000;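 active means mean lysis activity across replicates of at least 80%, whatever share of replicates individually reach that level; inactive means mean lysis activity below 80%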
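Assay system: Cryptococcus neoformans yeast cells / Dosing: single-point compound dose / Timing: 4 h at 37 °C static, read 1 h later / Measured by: luminescence of released adenylate kinase using an AK detection reagent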
Mot1 SUMO dose: yeast SUMO pathway inhibition in dose response. AID 493004. shares compounds with SUMO Mot1 rescue. growth activity, percent, % at 42 µM. S. cerevisiae Mot1-301 galactose growth, ATP luminescence, 24 h; -100 = growth of slx-deleted rescue strain. 2,300 tested, under 10 active;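 active means Signal drops as the depositor expects, and the fitted half-maximal dose is no more than ten times the top valid tested dose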;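 further: more negative values mean stronger growth rescue toward the control strain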
* marks the source's active call; other numbers are inactive results. The list is not random: actives were taken first. Their share in the collection is about 1.8%.

For Cc1ccc(-c2nn(-c3ccccc3)cc2C(=O)N2CCN(c3ccccn3)CC2)cc1 the results were SUMO Mot1 rescue 596*, Efflux pump mplx 0 and Mot1 SUMO dose 1.
For CC(C)NC(=O)Nc1cccc2c1O[C@@H](CN(C)C)[C@@H](C)CN([C@@H](C)CO)C2=O the results were Statin myotox sup 9 and Cneo AK release -3.
C=CCn1c(Cc2cccs2)nnc1SCC(=O)NCc1ccco1 was read as SUMO Mot1 rescue 57, Efflux pump mplx 0, Statin myotox sup 10 and Cneo AK release 0.
`COc1ccc2c(CC(=O)Nc3ccc(OC)c(NS(=O)(=O)c4ccc(F)cc4)c3)coc2c1` gave SUMO Mot1 rescue 560*, Efflux pump mplx 0, Statin myotox sup 4, Cneo AK release -4 and Mot1 SUMO dose -1.
For COC(=O)c1cc(Br)c(=O)n(CCN(C(C)C)C(C)C)c1 the results were SUMO Mot1 rescue 8, Efflux pump mplx 0, Statin myotox sup 13 and Cneo AK release 3.
Cc1sc(NC(=O)CSc2nnc(-c3ccccc3)o2)c(C#N)c1C was read as SUMO Mot1 rescue -12, Efflux pump mplx 0, Statin myotox sup 6 and Cneo AK release 1.
Screening O=C(COC(=O)[C@@H]1CC(O)CN1S(=O)(=O)c1ccccc1[N+](=O)[O-])Nc1ccc2ccccc2c1 (some centres undefined) returned SUMO Mot1 rescue 495*, Efflux pump mplx 0, Statin myotox sup -7, Cneo AK release -3 and Mot1 SUMO dose 0.
`Oc1c(Br)cc(Br)cc1C=Nc1ccc2[nH]ncc2c1` gave SUMO Mot1 rescue 360*, Efflux pump mplx 0, Statin myotox sup 9 and Mot1 SUMO dose -1.
For CCN(CC)C(=O)Cn1c(=O)n(CCCCCC(=O)Nc2ccccc2)c(=O)c2sccc21 the results were SUMO Mot1 rescue 3 and Efflux pump mplx -1.
`Cc1cc([N+](=O)[O-])ccc1NC(=O)CSc1nnc(C)n1C` gave SUMO Mot1 rescue 94, Efflux pump mplx 0, Statin myotox sup -8 and Cneo AK release 0.
CCCCn1c(SCC(=O)Nc2cc(C)on2)nnc1-c1ccco1 was read as SUMO Mot1 rescue 527*, Efflux pump mplx 0, Statin myotox sup -12, Cneo AK release -2 and Mot1 SUMO dose 0.
`CCOC(=O)C1C(=O)NC(SCC(=O)Nc2nccs2)=C(C#N)C1c1ccccc1OCC` (centres undefined) gave SUMO Mot1 rescue 633*, Efflux pump mplx 0, Statin myotox sup 23, Cneo AK release 0 and Mot1 SUMO dose 0.
Cc1noc(C)c1S(=O)(=O)Nc1ccc2c(c1)CC(=O)N([C@@H](C)CO)C[C@H](C)[C@H](CN(C)S(=O)(=O)c1cccs1)O2 was read as Statin myotox sup -8 and Cneo AK release 1.
COc1cc(-c2ccccc2)nc(N)n1 was read as SUMO Mot1 rescue -4 and Efflux pump mplx 0.
CC[n+]1ccccc1/C=C/c1ccc(N(C)C)cc1 was read as Cneo AK release 1.
For COc1ccc(S(=O)(=O)N2CCN(C(=O)c3cccs3)CC2)cc1 the results were SUMO Mot1 rescue 2, Efflux pump mplx 0, Statin myotox sup 2 and Cneo AK release -4.
`CO[C@@H]1CN(C)C(=O)c2ccc(NC(=O)C3CC3)cc2OC[C@H](C)N(C(=O)c2ccccc2F)C[C@H]1C` gave Statin myotox sup -15 and Cneo AK release 0.
`COC(=O)C(NC(C)=O)(Nc1nc2ccc(S(C)(=O)=O)cc2s1)C(F)(F)F` (centres undefined) gave SUMO Mot1 rescue active, Efflux pump mplx 0, Statin myotox sup -1, Cneo AK release 5 and Mot1 SUMO dose 1.
For CC1(C)CC(=O)C=C(OC(=O)c2ccc(Cl)cc2)C1 the results were SUMO Mot1 rescue 470*, Efflux pump mplx 0, Statin myotox sup 14 and Mot1 SUMO dose 0.
`O=C1CN(C(=O)COC(=O)c2cccc(S(=O)(=O)NCc3ccccc3)c2)c2ccccc2N1` gave SUMO Mot1 rescue 554*, Efflux pump mplx 0, Statin myotox sup -9, Cneo AK release 3 and Mot1 SUMO dose 1.
`CCCN(CCC)C(=O)CSc1ncccc1C(=O)O` gave SUMO Mot1 rescue 399*, Efflux pump mplx 0 and Mot1 SUMO dose 0.
For COc1cc(C(=O)N/N=C/c2ccccn2)cc(OC)c1OC the results were SUMO Mot1 rescue 935*, Efflux pump mplx 0 and Mot1 SUMO dose 0.
`COc1ccc(/C=N/NC(=O)CCC(=O)Nc2ccccc2)cc1OC` gave SUMO Mot1 rescue 795*, Efflux pump mplx 0 and Mot1 SUMO dose 1.
CCOC(=O)Nc1sc(=S)n(C)c1C was read as SUMO Mot1 rescue 509*, Efflux pump mplx 0, Statin myotox sup -2, Cneo AK release 3 and Mot1 SUMO dose 0.
For NNC(=O)c1oc2nc(-c3ccccc3)cc(-c3ccccc3)c2c1N the results were SUMO Mot1 rescue 477*, Efflux pump mplx 1, Statin myotox sup 37, Cneo AK release 0 and Mot1 SUMO dose 0.
`COc1ccc(NC(=O)CCCC(=O)c2ccccc2)cc1OC` gave SUMO Mot1 rescue 499, Efflux pump mplx 0, Statin myotox sup 11 and Cneo AK release 2.
Screening O=C(C1CCN(S(=O)(=O)N2CCC3(CC2)OCCO3)CC1)N1CCC(Cc2ccccc2)CC1 returned SUMO Mot1 rescue 398*, Efflux pump mplx 0, Statin myotox sup 4, Cneo AK release 0 and Mot1 SUMO dose 0.
CC(C)CNc1cc(=O)n(C)c(=O)n1C was read as SUMO Mot1 rescue 392*, Efflux pump mplx 0, Cneo AK release -2 and Mot1 SUMO dose -1.
Screening Cc1cc(C)nc(-n2nc(C)cc2NC(=O)CNCc2ccccc2)n1 returned SUMO Mot1 rescue active, Efflux pump mplx 0, Statin myotox sup 1, Cneo AK release 6 and Mot1 SUMO dose 1.
Screening CCC(=O)NCCc1nc2cc(NC(=O)c3ccccc3Cl)ccc2n1C returned SUMO Mot1 rescue -7, Efflux pump mplx 0, Statin myotox sup -6 and Cneo AK release -5.
For CCn1c(SCC(=O)Nc2ccc(NC(=O)c3ccco3)cc2)nnc1-c1cccs1 the results were SUMO Mot1 rescue active, Efflux pump mplx 0, Cneo AK release 1 and Mot1 SUMO dose 0.
For C[C@H](CO)N1C[C@H](C)[C@@H](CN(C)S(=O)(=O)c2ccc(Cl)cc2)Oc2ccc(NC(=O)Nc3cccc4ccccc34)cc2CC1=O the results were Statin myotox sup -24 and Cneo AK release -8.
For O=C(CNC(=O)c1ccccc1)OCC(=O)c1ccc(Cl)s1 the results were SUMO Mot1 rescue 6, Efflux pump mplx 0, Statin myotox sup 6 and Cneo AK release 2.
`O=C1CC(c2ccccc2Cl)C2=C(COC2=O)N1` (centres undefined) gave Efflux pump mplx 0, Statin myotox sup -2 and Cneo AK release -9.

Screening data (PubChem BioAssay)
